Test results as given in ChEMBL document CHEMBL2040727, “Substituted thiazoles VI. Synthesis and antitumor activity of new 2-acetamido- and 2 or 3-propanamido-thiazole analogs” (2012).

tested on: not listed separately; assay: Growth inhibition of human NCI-ADR-RES cells at 10 uM after 48 hrs by coulter counter analysis; assay type: functional; conditions: read-out: GI
How it was run: (§1)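 Single-dose NCI 60-line panel screen of test compounds. Cells grown in RPMI 1640 with 10% FBS. Compounds dissolved in DMSO, then diluted in phosphate buffer saline (final DMSO below 1%). Wells run in duplicate at 6 × 10⁴ cells/ml. Controls held PBS and DMSO at matching dilutions. Incubation 48 h at 37 °C under humidified 5% CO2. Cells diluted tenfold in saline and counted by Coulter counter. Percent growth inhibition taken from mean-graph of treated-cell growth.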

Compound	inhibition of growth at 10 µM
Cc1csc(NC(=O)C(C)N2CCN(c3ccccc3)CC2)n1 (stereo unspecified)	< 10%

tested on: HCC 2998; assay: Growth inhibition of human HCC2998 cells at 10 uM after 48 hrs by coulter counter analysis; assay type: functional; conditions: HCC 2998, 48 h, read-out: GI; how it was run: as §1

Compound	inhibition of growth at 10 µM
Cc1csc(NC(=O)C(C)N2CCN(c3ccccc3)CC2)n1 (stereo unspecified)	< 10%

tested on: MDA-MB-435; assay: Growth inhibition of human MDA-MB-435 cells at 10 uM after 48 hrs by coulter counter analysis; assay type: functional; conditions: MDA-MB-435, 48 h, read-out: GI; how it was run: as §1

Compound	inhibition of growth at 10 µM
Cc1csc(NC(=O)C(C)N2CCN(c3ccccc3)CC2)n1 (stereo unspecified)	< 10%

tested on: KM12; assay: Growth inhibition of human KM12 cells at 10 uM after 48 hrs by coulter counter analysis; assay type: functional; conditions: KM12, 48 h, read-out: GI; how it was run: as §1

Compound	inhibition of growth at 10 µM
Cc1csc(NC(=O)C(C)N2CCN(c3ccccc3)CC2)n1 (stereo unspecified)	< 10%

tested on: SN12C; assay: Growth inhibition of human SN12C cells at 10 uM after 48 hrs by coulter counter analysis; assay type: functional; conditions: read-out: GI; how it was run: as §1

Compound	inhibition of growth at 10 µM
Cc1csc(NC(=O)C(C)N2CCN(c3ccccc3)CC2)n1 (stereo unspecified)	< 10%

tested on: HCT-15; assay: Growth inhibition of human HCT15 cells at 10 uM after 48 hrs by coulter counter analysis; assay type: functional; conditions: HCT-15, 48 h, read-out: GI; how it was run: as §1

Compound	inhibition of growth at 10 µM
Cc1csc(NC(=O)C(C)N2CCN(c3ccccc3)CC2)n1 (stereo unspecified)	< 10%

tested on: M14; assay: Growth inhibition of human M14 cells at 10 uM after 48 hrs by coulter counter analysis; assay type: functional; conditions: M14, 48 h, read-out: GI; how it was run: as §1

Compound	inhibition of growth at 10 µM
Cc1csc(NC(=O)C(C)N2CCN(c3ccccc3)CC2)n1 (stereo unspecified)	< 10%

tested on: Malme-3M; assay: Growth inhibition of human MALME-3M cells at 10 uM after 48 hrs by coulter counter analysis; assay type: functional; conditions: read-out: GI; how it was run: as §1

Compound	inhibition of growth at 10 µM
Cc1csc(NC(=O)C(C)N2CCN(c3ccccc3)CC2)n1 (stereo unspecified)	< 10%

tested on: OVCAR-8; assay: Growth inhibition of human OVCAR8 cells at 10 uM after 48 hrs by coulter counter analysis; assay type: functional; conditions: OVCAR-8, 48 h, read-out: GI; how it was run: as §1

Compound	inhibition of growth at 10 µM
Cc1csc(NC(=O)C(C)N2CCN(c3ccccc3)CC2)n1 (stereo unspecified)	< 10%

tested on: NCI-H226; assay: Growth inhibition of human NCI-H226 cells at 10 uM after 48 hrs by coulter counter analysis; assay type: functional; conditions: NCI-H226, 48 h, read-out: GI; how it was run: as §1

Compound	inhibition of growth at 10 µM
Cc1csc(NC(=O)C(C)N2CCN(c3ccccc3)CC2)n1 (stereo unspecified)	11.7%

tested on: HOP-92; assay: Growth inhibition of human HOP92 cells at 10 uM after 48 hrs by coulter counter analysis; assay type: functional; conditions: HOP-92, 48 h, read-out: GI; how it was run: as §1

Compound	inhibition of growth at 10 µM
Cc1csc(NC(=O)C(C)N2CCN(c3ccccc3)CC2)n1 (stereo unspecified)	< 10%

tested on: MCF7; assay: Growth inhibition of human MCF7 cells at 10 uM after 48 hrs by coulter counter analysis; assay type: functional; conditions: MCF7, 48 h, read-out: GI; how it was run: as §1

Compound	inhibition of growth at 10 µM
Cc1csc(NC(=O)C(C)N2CCN(c3ccccc3)CC2)n1 (stereo unspecified)	< 10%

tested on: RPMI-8226; assay: Growth inhibition of human RPMI8226 cells at 10 uM after 48 hrs by coulter counter analysis; assay type: functional; conditions: RPMI-8226, 48 h, read-out: GI; how it was run: as §1

Compound	inhibition of growth at 10 µM
Cc1csc(NC(=O)C(C)N2CCN(c3ccccc3)CC2)n1 (stereo unspecified)	< 10%

tested on: SF-268; assay: Growth inhibition of human SF268 cells at 10 uM after 48 hrs by coulter counter analysis; assay type: functional; conditions: SF-268, 48 h, read-out: GI; how it was run: as §1

Compound	inhibition of growth at 10 µM
Cc1csc(NC(=O)C(C)N2CCN(c3ccccc3)CC2)n1 (stereo unspecified)	< 10%

tested on: UO-31; assay: Growth inhibition of human UO31 cells at 10 uM after 48 hrs by coulter counter analysis; assay type: functional; conditions: UO-31, 48 h, read-out: GI
How it was run: (§2)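 Single-dose screen in the NCI 60 cell line panel. Cells grown in RPMI 1640 with 10% FBS. Compounds dissolved in DMSO and diluted in phosphate buffered saline, final DMSO under 1%. Duplicate wells seeded from culture at 6 × 10⁴ cells/ml. Incubated 48 h at 37 °C, humidified, 5% CO2. Cells diluted tenfold in saline and Coulter-counted. Percent growth inhibition computed against PBS/DMSO controls.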

Compound	inhibition of growth at 10 µM
Cc1csc(NC(=O)C(C)N2CCN(c3ccccc3)CC2)n1 (stereo unspecified)	17.9%

tested on: UACC-62; assay: Growth inhibition of human UACC62 cells at 10 uM after 48 hrs by coulter counter analysis; assay type: functional; conditions: UACC-62, 48 h, read-out: GI; how it was run: as §2

Compound	inhibition of growth at 10 µM
Cc1csc(NC(=O)C(C)N2CCN(c3ccccc3)CC2)n1 (stereo unspecified)	< 10%

tested on: NCI-H522; assay: Growth inhibition of human NCI-H522 cells at 10 uM after 48 hrs by coulter counter analysis; assay type: functional; conditions: NCI-H522, 48 h, read-out: GI; how it was run: as §1

Compound	inhibition of growth at 10 µM
Cc1csc(NC(=O)C(C)N2CCN(c3ccccc3)CC2)n1 (stereo unspecified)	< 10%

tested on: IGROV-1; assay: Growth inhibition of human IGROV1 cells at 10 uM after 48 hrs by coulter counter analysis; assay type: functional; conditions: IGROV-1, 48 h, read-out: GI; how it was run: as §1

Compound	inhibition of growth at 10 µM
Cc1csc(NC(=O)C(C)N2CCN(c3ccccc3)CC2)n1 (stereo unspecified)	< 10%

tested on: SW-620; assay: Growth inhibition of human SW620 cells at 10 uM after 48 hrs by coulter counter analysis; assay type: functional; conditions: SW-620, 48 h, read-out: GI; how it was run: as §2

Compound	inhibition of growth at 10 µM
Cc1csc(NC(=O)C(C)N2CCN(c3ccccc3)CC2)n1 (stereo unspecified)	< 10%

tested on: SK-MEL-5; assay: Growth inhibition of human SK-MEL-5 cells at 10 uM after 48 hrs by coulter counter analysis; assay type: functional; conditions: SK-MEL-5, 48 h, read-out: GI; how it was run: as §1

Compound	inhibition of growth at 10 µM
Cc1csc(NC(=O)C(C)N2CCN(c3ccccc3)CC2)n1 (stereo unspecified)	< 10%

tested on: SR; assay: Growth inhibition of human SR cells at 10 uM after 48 hrs by coulter counter analysis; assay type: functional; conditions: read-out: GI; how it was run: as §2

Compound	inhibition of growth at 10 µM
Cc1csc(NC(=O)C(C)N2CCN(c3ccccc3)CC2)n1 (stereo unspecified)	< 10%

tested on: LOX IMVI; assay: Growth inhibition of human LOXIMVI cells at 10 uM after 48 hrs by coulter counter analysis; assay type: functional; conditions: read-out: GI; how it was run: as §1

Compound	inhibition of growth at 10 µM
Cc1csc(NC(=O)C(C)N2CCN(c3ccccc3)CC2)n1 (stereo unspecified)	< 10%

tested on: COLO 205; assay: Growth inhibition of human COLO205 cells at 10 uM after 48 hrs by coulter counter analysis; assay type: functional; conditions: COLO 205, 48 h, read-out: GI; how it was run: as §1

Compound	inhibition of growth at 10 µM
Cc1csc(NC(=O)C(C)N2CCN(c3ccccc3)CC2)n1 (stereo unspecified)	< 10%

tested on: ACHN; assay: Growth inhibition of human ACHN cells at 10 uM after 48 hrs by coulter counter analysis; assay type: functional; conditions: read-out: GI; how it was run: as §1

Compound	inhibition of growth at 10 µM
Cc1csc(NC(=O)C(C)N2CCN(c3ccccc3)CC2)n1 (stereo unspecified)	< 10%

tested on: NCI-H322M; assay: Growth inhibition of human NCI-H322M cells at 10 uM after 48 hrs by coulter counter analysis; assay type: functional; conditions: read-out: GI; how it was run: as §1

Compound	inhibition of growth at 10 µM
Cc1csc(NC(=O)C(C)N2CCN(c3ccccc3)CC2)n1 (stereo unspecified)	< 10%

tested on: not listed separately; assay: Growth inhibition of human Hs 578T cells at 10 uM after 48 hrs by coulter counter analysis; assay type: functional; conditions: read-out: GI; how it was run: as §1

Compound	inhibition of growth at 10 µM
Cc1csc(NC(=O)C(C)N2CCN(c3ccccc3)CC2)n1 (stereo unspecified)	< 10%

tested on: MDA-MB-468; assay: Growth inhibition of human MDA-MB-468 cells at 10 uM after 48 hrs by coulter counter analysis; assay type: functional; conditions: MDA-MB-468, 48 h, read-out: GI; how it was run: as §1

Compound	inhibition of growth at 10 µM
Cc1csc(NC(=O)C(C)N2CCN(c3ccccc3)CC2)n1 (stereo unspecified)	< 10%

tested on: SF-295; assay: Growth inhibition of human SF295 cells at 10 uM after 48 hrs by coulter counter analysis; assay type: functional; conditions: SF-295, 48 h, read-out: GI; how it was run: as §1

Compound	inhibition of growth at 10 µM
Cc1csc(NC(=O)C(C)N2CCN(c3ccccc3)CC2)n1 (stereo unspecified)	< 10%

tested on: T47D; assay: Growth inhibition of human T47D cells at 10 uM after 48 hrs by coulter counter analysis; assay type: functional; conditions: read-out: GI; how it was run: as §2

Compound	inhibition of growth at 10 µM
Cc1csc(NC(=O)C(C)N2CCN(c3ccccc3)CC2)n1 (stereo unspecified)	< 10%

tested on: OVCAR-4; assay: Growth inhibition of human OVCAR4 cells at 10 uM after 48 hrs by coulter counter analysis; assay type: functional; conditions: OVCAR-4, 48 h, read-out: GI; how it was run: as §1

Compound	inhibition of growth at 10 µM
Cc1csc(NC(=O)C(C)N2CCN(c3ccccc3)CC2)n1 (stereo unspecified)	< 10%

tested on: OVCAR-5; assay: Growth inhibition of human OVCAR5 cells at 10 uM after 48 hrs by coulter counter analysis; assay type: functional; conditions: OVCAR-5, 48 h, read-out: GI; how it was run: as §1

Compound	inhibition of growth at 10 µM
Cc1csc(NC(=O)C(C)N2CCN(c3ccccc3)CC2)n1 (stereo unspecified)	< 10%

tested on: BT-549; assay: Growth inhibition of human BT549 cells at 10 uM after 48 hrs by coulter counter analysis; assay type: functional; conditions: BT-549, 48 h, read-out: GI; how it was run: as §1

Compound	inhibition of growth at 10 µM
Cc1csc(NC(=O)C(C)N2CCN(c3ccccc3)CC2)n1 (stereo unspecified)	< 10%

tested on: SK-MEL-2; assay: Growth inhibition of human SK-MEL-2 cells at 10 uM after 48 hrs by coulter counter analysis; assay type: functional; conditions: SK-MEL-2, 48 h, read-out: GI; how it was run: as §1

Compound	inhibition of growth at 10 µM
Cc1csc(NC(=O)C(C)N2CCN(c3ccccc3)CC2)n1 (stereo unspecified)	< 10%

tested on: OVCAR-3; assay: Growth inhibition of human OVCAR3 cells at 10 uM after 48 hrs by coulter counter analysis; assay type: functional; conditions: OVCAR-3, 48 h, read-out: GI; how it was run: as §1

Compound	inhibition of growth at 10 µM
Cc1csc(NC(=O)C(C)N2CCN(c3ccccc3)CC2)n1 (stereo unspecified)	< 10%

tested on: MDA-MB-231; assay: Growth inhibition of human MDA-MB-231 cells at 10 uM after 48 hrs by coulter counter analysis; assay type: functional; conditions: MDA-MB-231, 48 h, read-out: GI; how it was run: as §1

Compound	inhibition of growth at 10 µM
Cc1csc(NC(=O)C(C)N2CCN(c3ccccc3)CC2)n1 (stereo unspecified)	< 10%

tested on: SF-539; assay: Growth inhibition of human SF539 cells at 10 uM after 48 hrs by coulter counter analysis; assay type: functional; conditions: SF-539, 48 h, read-out: GI; how it was run: as §1

Compound	inhibition of growth at 10 µM
Cc1csc(NC(=O)C(C)N2CCN(c3ccccc3)CC2)n1 (stereo unspecified)	< 10%
